Here are results for 3 molecules from ChEMBL document CHEMBL4814031, “In pursuit of a selective hepatocellular carcinoma therapeutic agent: Novel thalidomide derivatives with antiproliferative, antimigratory and STAT3 inhibitory properties” (Eur J Med Chem, 2021).

The source made the active and inactive calls. No cut-off for these calls is given here.

Data set [1] relates to BMOL-T. Briefly: Antimigratory activity against mouse BMOL-T cells assessed as inhibition of cell migration at 10 uM incubated for 24 hrs by scratch wound healing assay. The format is functional, cell-based. A digest of the protocol: (§1)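 Wound healing in BMOL-T cells plated at 20,000/well in supplemented Williams' E medium and grown 24 h. Wounds made with a Woundmaker, then medium replaced with fresh medium holding compound or 0.1% DMSO vehicle. Live-cell imaging every 2 h over 24 h, read as average wound width (µm). n = 3, SEM.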

Data set [2] in a line: Antimigratory activity against mouse BMOL-T cells assessed as inhibition of cell migration at 10 uM incubated for 16 hrs by scratch wound healing assay relative to control. It is filed as functional. Summed up: as §1
In data set [3] the target is T1, Transcription factor p65 (Mus musculus, UniProt Q04207). Briefly: Inhibition of NFkB p65 phosphorylation in mouse BMOL-NT cells assessed as change in phosphorylated p65 level at 10 uM incubated for 6 hrs by immunofluorescent assay relative to control. Details: scale not given: the % may be the effect or the level left. The format is cell-based. A digest of the protocol:
(§2)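 BMOL cells in supplemented Williams' E medium were treated 6 h with compound or 0.1% DMSO vehicle. Fixed in 4% PFA, permeabilised with 0.1% Triton X-100, blocked, then incubated 18 h with anti-phospho-p65, -Akt or -STAT3, then secondary antibody 1 h and Hoechst. High-content imaging of per-cell intensity and nuclear:whole-cell ratio. Mean of two experiments, SD.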

Data set [4] has as its target Transcription factor p65 (Mus musculus) (UniProt Q04207). As to the kind of experiment: Inhibition of NFkB p65 phosphorylation in mouse BMOL-T cells assessed as change in phosphorylated p65 level at 10 uM incubated for 6 hrs by immunofluorescent assay relative to control. It is filed as cell-based. Details: scale not given: the % may be the effect or the level left. Summed up: as §2

The nature of data set [5]: Inhibition of Akt phosphorylation in mouse BMOL-NT cells assessed as change in phosphorylated Akt level at 10 uM incubated for 6 hrs by immunofluorescent assay relative to control. The format is cell-based. Details: scale not given: the % may be the effect or the level left. A digest of the protocol: as §2
The test system of data set [6] is BMOL-T. Briefly: Inhibition of Akt phosphorylation in mouse BMOL-T cells assessed as change in phosphorylated Akt level at 10 uM incubated for 6 hrs by immunofluorescent assay relative to control. Set-up: scale not given: the % may be the effect or the level left. It is filed as cell-based. Summed up: as §2
Data set [7] concerns the target T2, Signal transducer and activator of transcription 3 (Mus musculus, UniProt P42227). As to the kind of experiment: Inhibition of STAT3 phosphorylation in mouse BMOL-NT cells assessed as change in phosphorylated STAT3 level at 10 uM incubated for 6 hrs by immunofluorescence assay relative to control. The format is cell-based. Details: scale not given: the % may be the effect or the level left. A digest of the protocol:
as §2

Data set [8] concerns the target Signal transducer and activator of transcription 3 (Mus musculus) (UniProt P42227). Briefly: Inhibition of STAT3 phosphorylation in mouse BMOL-T cells assessed as change in phosphorylated STAT3 level at 10 uM incubated for 6 hrs by immunofluorescence assay relative to control. The format is cell-based. Details: scale not given: the % may be the effect or the level left. A digest of the protocol:
as §2

A short description of data set [9]: Antiproliferative activity against mouse BMOL-T cells assessed as cell growth inhibition at 10 uM measured every 4 hrs for 3 days by IncuCyte zoom live cell analysis relative to control. The conditions noted are these: 72 h, time 3 day. It is filed as functional.
Data set [10] in a line: Selectivity for antiproliferative activity against mouse BMOL-T cells over mouse BMOL-NT cells at 10 uM measured every 4 hrs for 3 days by IncuCyte zoom live cell analysis. Conditions: time 3 day.
The nature of data set [11]: (§3) Antiproliferative activity against mouse BMOL-T cells assessed as minimum concentration required for cell growth inhibition measured every 4 hrs for 3 days by IncuCyte zoom live cell analysis. The conditions noted are these: time 3 day. It is filed as functional. A digest of the protocol:
(§4)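 Dose series for BMOL-T proliferation: cells plated at 1000/well, compound added from 2× solutions (final 0.1% DMSO), imaged every 4 h for 3 days. Doubling time from the log-phase linear part of a log confluence vs time curve, expressed as % change over vehicle. n = 3, SEM.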

Data set [12] has as its system BMOL-T. The data set is described as §3. It is filed as functional. Conditions: time 3.0 day. Summed up:
as §4

Data set [13] in a line: Antiproliferative activity against mouse BMOL-NT cells assessed as cell growth inhibition at >10 uM measured every 4 hrs for 3 days by IncuCyte zoom live cell analysis. The format is cell-based. The conditions noted are these: 72 h, time 3 day.
The nature of data set [14]: Selectivity for antiproliferative activity against mouse BMOL-T cells over mouse BMOL-NT cells at 26 uM measured every 4 hrs for 3 days by IncuCyte zoom live cell analysis. The conditions noted are these: time 3 day.
For data set [15], the target named is T1, Transcription factor p65. Briefly: Inhibition of NFkB p65 nuclear translocation in mouse BMOL-NT cells assessed as change in nuclear p65 level at 10 uM incubated for 6 hrs by immunofluorescent assay relative to control. The format is subcellular, Nucleus. Details: scale not given: the % may be the effect or the level left. Summed up: as §2
The target of data set [16] is Transcription factor p65 (Mus musculus) (UniProt Q04207). Briefly: Inhibition of NFkB p65 nuclear translocation in mouse BMOL-T cells assessed as change in nuclear p65 level at 10 uM incubated for 6 hrs by immunofluorescent assay relative to control. Conditions: Nucleus. Details: scale not given: the % may be the effect or the level left. The format is subcellular. Summed up: as §2
Chain of Transcription factor p65 (Mus musculus) (Q04207 whole entry): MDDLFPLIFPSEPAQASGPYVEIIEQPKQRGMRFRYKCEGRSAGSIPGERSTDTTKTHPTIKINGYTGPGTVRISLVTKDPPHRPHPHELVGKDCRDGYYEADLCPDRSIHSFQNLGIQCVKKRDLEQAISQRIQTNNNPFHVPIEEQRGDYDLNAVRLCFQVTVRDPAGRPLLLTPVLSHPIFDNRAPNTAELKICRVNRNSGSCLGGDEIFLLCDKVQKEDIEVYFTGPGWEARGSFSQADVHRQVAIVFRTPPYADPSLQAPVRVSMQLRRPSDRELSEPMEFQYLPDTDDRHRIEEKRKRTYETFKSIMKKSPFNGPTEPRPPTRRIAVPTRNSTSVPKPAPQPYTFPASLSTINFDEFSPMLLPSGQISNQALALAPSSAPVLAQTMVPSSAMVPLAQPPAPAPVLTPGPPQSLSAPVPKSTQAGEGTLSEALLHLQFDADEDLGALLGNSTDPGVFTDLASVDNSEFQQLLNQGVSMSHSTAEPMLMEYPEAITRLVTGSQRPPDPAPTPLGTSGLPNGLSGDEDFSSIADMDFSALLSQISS

Data set [17] is described as follows: Inhibition of Akt phosphorylation in mouse BMOL-NT cells assessed as change in nuclear phosphorylated Akt level at 10 uM incubated for 6 hrs by immunofluorescent assay relative to control. The format is subcellular, Nucleus. Set-up: scale not given: the % may be the effect or the level left. Summed up:
as §2

Data set [18] concerns BMOL-T. As to the kind of experiment: Inhibition of Akt phosphorylation in mouse BMOL-T cells assessed as change in nuclear phosphorylated Akt level at 10 uM incubated for 6 hrs by immunofluorescent assay relative to control. It is filed as subcellular. Set-up: scale not given: the % may be the effect or the level left. The conditions noted are these: Nucleus. A digest of the protocol: as §2

Data set [19] concerns the target T2, Signal transducer and activator of transcription 3. Briefly: Inhibition of STAT3 phosphorylation in mouse BMOL-NT cells assessed as change in nuclear phosphorylated STAT3 level at 10 uM incubated for 6 hrs by immunofluorescence assay relative to control. It is filed as subcellular, Nucleus. Details: scale not given: the % may be the effect or the level left. A digest of the protocol:
as §2

In data set [20] the target is Signal transducer and activator of transcription 3 (Mus musculus) (UniProt P42227). Briefly: Inhibition of STAT3 phosphorylation in mouse BMOL-T cells assessed as change in nuclear phosphorylated STAT3 level at 10 uM incubated for 6 hrs by immunofluorescence assay relative to control. The format is subcellular. Set-up: scale not given: the % may be the effect or the level left. Conditions: Nucleus. A digest of the protocol:
as §2

For data set [21], the system named is BMOL-T. Briefly: Effect on STAT3 expression in mouse BMOL-T cells at 10 uM by AlphaLISA assay. It is filed as functional, cell-based. A digest of the protocol:
(§5)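 AlphaLISA in BMOL-T cells treated at 10 µM with 0.1% DMSO vehicle as control. Read as normalised fluorescence for total STAT3, or as the ratio of total STAT3 to p-STAT3. n ≥ 3, SEM. Significance by ANOVA with Dunnett's test.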

A short description of data set [22]: Antiproliferative activity against mouse BMOL-NT cells assessed as cell growth inhibition at 14 to 26 uM measured every 4 hrs for 3 days by IncuCyte zoom live cell analysis. The conditions noted are these: 72 h, dose 14-26 µM, time 3 day. The format is cell-based.
The nature of data set [23]: Antiproliferative activity against mouse BMOL-NT cells assessed as cell growth by measuring doubling time at 10 uM measured every 4 hrs for 3 days by IncuCyte zoom live cell analysis (reference value: 18 to 19 hrs). It is filed as cell-based. The conditions noted are these: 72 h, time 3 day.
Data set [24] is described as follows: Antiproliferative activity against mouse BMOL-T cells assessed as cell growth by measuring doubling time at 10 uM measured every 4 hrs for 3 days by IncuCyte zoom live cell analysis (reference value: 14.3 to 15 hrs). The conditions noted are these: time 3 day. The format is functional.
Data set [25] addresses Signal transducer and activator of transcription 3 (Mus musculus) (UniProt P42227). Briefly: Inhibition of STAT3 phosphorylation in mouse BMOL-T cells at 10 uM by AlphaLISA assay. It is filed as cell-based. Summed up:
as §5
Background: Alpha assays give light when donor and acceptor beads are brought close together.

A short description of data set [26]: Antiproliferative activity against mouse BMOL-NT cells assessed as change in doubling time at 10 uM measured every 4 hrs for 3 days by IncuCyte zoom live cell analysis relative to control. It is filed as cell-based. The conditions noted are these: 72 h, time 3 day.
Data set [27] is described as follows: Antiproliferative activity against mouse BMOL-T cells assessed as change in doubling time at 10 uM measured every 4 hrs for 3 days by IncuCyte zoom live cell analysis relative to control. The conditions noted are these: time 3 day. It is filed as functional.

As usually defined, the inhibition is the change of the read-out against control, counted positive when it falls.

T1 sequence (Q04207 whole entry): as above
T2 sequence (P42227 whole entry): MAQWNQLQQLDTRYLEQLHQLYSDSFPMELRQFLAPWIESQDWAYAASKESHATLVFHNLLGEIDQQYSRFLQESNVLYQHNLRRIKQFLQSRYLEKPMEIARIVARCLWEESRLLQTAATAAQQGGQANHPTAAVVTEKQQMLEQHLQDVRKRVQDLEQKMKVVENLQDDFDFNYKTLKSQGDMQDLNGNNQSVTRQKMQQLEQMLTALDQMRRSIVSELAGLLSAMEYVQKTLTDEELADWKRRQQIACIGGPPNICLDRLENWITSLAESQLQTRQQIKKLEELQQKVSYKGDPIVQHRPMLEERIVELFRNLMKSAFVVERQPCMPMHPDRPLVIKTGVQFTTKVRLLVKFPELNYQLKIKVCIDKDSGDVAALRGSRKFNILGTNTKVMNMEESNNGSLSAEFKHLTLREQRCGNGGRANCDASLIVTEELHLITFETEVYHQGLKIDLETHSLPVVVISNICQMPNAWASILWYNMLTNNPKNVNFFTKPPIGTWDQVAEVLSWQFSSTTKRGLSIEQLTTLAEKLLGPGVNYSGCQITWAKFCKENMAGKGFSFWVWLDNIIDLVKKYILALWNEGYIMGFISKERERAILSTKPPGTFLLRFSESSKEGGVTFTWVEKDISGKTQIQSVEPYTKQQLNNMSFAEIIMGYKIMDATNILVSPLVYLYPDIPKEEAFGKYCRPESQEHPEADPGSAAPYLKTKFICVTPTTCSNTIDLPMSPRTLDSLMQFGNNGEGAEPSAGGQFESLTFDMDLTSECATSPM
Chain of Signal transducer and activator of transcription 3 (Mus musculus) (P42227 whole entry): as above

As for `CC(C)(C)c1ccc(Nc2cccc3c2C(=O)N(C2CCC(=O)NC2=O)C3=O)cc1` (centres undefined), the outcome in the data set with BMOL-T [1] was Active. In addition, the values for the inhibition at 10 µM in data set [2] and in [9] were 94% and 31%, respectively. Also, the Activity at Transcription factor p65 [3] was -1%; in data set [4], -7%; in data set [5] it was 4%; in the data set with BMOL-T [6], 4%; in data set [7], -4%; in data set [8], -7%. The Activity entry with BMOL-T [12] is “Dose-Dependent Effect”; in data set [13], “Toxic”; on Transcription factor p65 [15] it was -11%; in data set [16] it was -9%; in data set [17], -10%; in the data set on BMOL-T [18], 4%. The Activity in [19] is -13%; in data set [20], -10%. In addition, the Selectivity ratio in data set [10] amounted to 23; in data set [14] it was 3. Further, the MAC in data set [11] turned out to be 4 µM. Further, the result with BMOL-T [21] was inactive.

With `CC(C)(C)c1ccc(Sc2cccc3c2C(=O)N(C2CCC(=O)NC2=O)C3=O)cc1` (centres undefined), the outcome in the data set with BMOL-T [1] was Active. For the same molecule, the inhibition at 10 µM in data set [2] was found to be 80%; in data set [9], 36%. The Activity at Transcription factor p65 [3] was 0%; in data set [4] it was -13%; in [5], 0%; in the data set with BMOL-T [6], -3%; in [7], -5%; in data set [8] it was -22%. Also, the Activity result in the data set on BMOL-T [12] was “Dose-Dependent Effect”; in [13], “Toxic”; in data set [22], “Toxic”; on Transcription factor p65 [15] it was 11%; in [16], -23%; in [17], -25%. The results for the Activity (with BMOL-T [18]; in [19]; in [20]) were -19%, -8% and -16%, respectively. Besides, the Selectivity ratio in data set [10] and in data set [14] was 9 throughout. Also, in data set [11], the MAC was below 6 µM. Also, the result with BMOL-T [21] was inactive.

Take `CN1C(=O)CCC(N2C(=O)c3cccc(Sc4ccc(C(C)(C)C)cc4)c3C2=O)C1=O` (centres undefined): the Time in data set [23] is 24 h; in data set [24], 16.3 h. Besides, the inhibition entry in [25] was “inactive”. Also, the Activity is recorded as 26% in data set [26] and 14% in data set [27]. Also, the outcome with BMOL-T [21] was inactive.
